From ChEMBL document CHEMBL4316610, “Synthesis and Biological Studies of (+)-Liquiditerpenoic Acid A (Abietopinoic Acid) and Representative Analogues: SAR Studies” (J Nat Prod, 2019)
The source made the active and inactive calls. No cut-off for these calls is given here.

Columns and labels:
SW1573 = assay: Antiproliferative activity against human SW1573 cells after 48 hrs by SRB assay; format: functional; details: SW1573, 48 h
[1] = molecular target: T1, GABA-A receptor; alpha-1/beta-2/gamma-2 (Homo sapiens) (UniProt P14867+P47870+P18507); assay: Modulation of recombinant wild type GABAA receptor alpha1beta2gamma2S (unknown origin) expressed in Xenopus laevis oocytes assessed as increase in GABA-evoked chloride current at 100 uM at -70 mV holding potential by two-microelectrode voltage clamp assay relative to control; format: cell-based
How it was run: (§1)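 Two-microelectrode voltage clamp at -70 mV on Xenopus laevis oocytes expressing α1β2γ2S GABA-A receptors. GABA EC5 (4-5 μM), set individually for each oocyte, applied for 20 s alone, then co-applied with compound at 10 or 100 μM. Potentiation of GABA-evoked current is reported. Dehydroabietic acid served as positive control. Mean ± SEM from at least three oocytes and two oocyte batches.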

HBL-100 = assay: Antiproliferative activity against human HBL100 cells after 48 hrs by SRB assay; format: functional; details: HBL-100, 48 h
T47D = assay: Antiproliferative activity against human T47D cells after 48 hrs by SRB assay; format: functional
[2] = Selectivity index, ratio of CC50 for mouse J774 cells to IC50 for Leishmania guyanensis 141/93 promastigotes; format: toxicity; details: read-out: Ratio CC50/IC50
[3] = molecular target: T1, GABA-A receptor; alpha-1/beta-2/gamma-2 (Homo sapiens); assay: Modulation of recombinant wild type GABAA receptor alpha1beta2gamma2S (unknown origin) expressed in Xenopus laevis oocytes assessed as increase in GABA-evoked chloride current at 10 uM at -70 mV holding potential by two-microelectrode voltage clamp assay relative to control; format: cell-based; how it was run: as §1
A549 = assay: Antiproliferative activity against human A549 cells after 48 hrs by SRB assay; format: functional; details: A549, 48 h
[4] = Selectivity index, ratio of CC50 for mouse J774 cells to IC50 for Leishmania amazonensis MHOM/Br/79/Mari promastigotes; format: toxicity; details: read-out: Ratio CC50/IC50
Leishmania guyanensis [5] = assay: Antileishmanial activity against Leishmania guyanensis 141/93 promastigotes after 48 hrs by resazurin dye-based fluorometric analysis; format: functional, organism-based; details: Leishmania guyanensis, 141/93, 48 h; read-out: IC50
How it was run: (§2)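 The IC50 is taken as the compound concentration giving a 50% reduction in parasites, reported with SD.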

[6] = Selectivity index, ratio of CC50 for mouse J774 cells to IC50 for Leishmania infantum MCAN/ES/96/BCN150 promastigotes; format: toxicity; details: read-out: Ratio CC50/IC50
Leishmania donovani = assay: Antileishmanial activity against Leishmania donovani MHOM/IN/80/DD8 promastigotes after 48 hrs by resazurin dye-based fluorometric analysis; format: functional, organism-based; details: Leishmania donovani, MHOM/IN/80/DD8, 48 h; how it was run: as §2
Leishmania infantum [7] = assay: Antileishmanial activity against Leishmania infantum MCAN/ES/96/BCN150 amastigotes infected in mouse J774 cells after 48 hrs by resazurin dye-based fluorometric analysis; format: functional, organism-based; details: MCAN/ES/96/BCN150, J774, 48 h
[8] = Selectivity index, ratio of CC50 for mouse J774 cells to IC50 for Leishmania infantum MCAN/ES/96/BCN150 amastigotes infected in mouse J774 cells; format: toxicity, cell-based; details: read-out: Ratio CC50/IC50
How it was run: (§3)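 CC50: concentration giving 50% reduction of viability in treated cells relative to untreated; IC50: concentration giving 50% reduction in parasites; SI = CC50/IC50.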

WiDr = assay: Antiproliferative activity against human WiDr cells after 48 hrs by SRB assay; format: functional
[9] = Cytotoxicity against mouse J774 cells assessed as reduction in cell viability after 48 hrs by resazurin dye-based fluorometric analysis
How it was run: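 The CC50 is taken as the concentration giving a 50% reduction in cell viability of treated cultures compared with untreated cells.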

[10] = Selectivity index, ratio of CC50 for mouse J774 cells to IC50 for Leishmania donovani MHOM/IN/80/DD8 promastigotes; format: toxicity; details: read-out: Ratio CC50/IC50
Leishmania infantum [11] = assay: Antileishmanial activity against Leishmania infantum MCAN/ES/96/BCN150 promastigotes after 48 hrs by resazurin dye-based fluorometric analysis; format: functional, organism-based; details: Leishmania infantum, MCAN/ES/96/BCN150, 48 h; read-out: IC50; how it was run: as §2
HeLa = assay: Antiproliferative activity against human HeLa cells after 48 hrs by SRB assay; format: functional
Leishmania amazonensis [12] = assay: Antileishmanial activity against Leishmania amazonensis MHOM/Br/79/Mari promastigotes after 48 hrs by resazurin dye-based fluorometric analysis; format: functional, organism-based; details: Leishmania amazonensis, MHOM/Br/79/Mari, 48 h; read-out: IC50; how it was run: as §2
Leishmania amazonensis [13] = assay: Antileishmanial activity against Leishmania amazonensis MHOM/Br/79/Mari amastigotes infected in mouse J774 cells after 48 hrs by resazurin dye-based fluorometric analysis; format: functional, organism-based; details: J774, 48 h
[14] = Selectivity index, ratio of CC50 for mouse J774 cells to IC50 for Leishmania amazonensis MHOM/Br/79/Mari amastigotes infected in mouse J774 cells; format: toxicity, cell-based; details: read-out: Ratio CC50/IC50; how it was run: as §3
KOPN-8 [15] = assay: Induction of apoptosis in human KOPN8 cells assessed as late apoptotic cells at 20 uM after 32 hrs by Annexin V-FITC/propidium iodide staining-based flow cytometric analysis relative to control; format: functional
KOPN-8 [16] = assay: Antiproliferative activity against human KOPN8 cells after 72 hrs by CellTiter-Glo luminescent cell viability assay; format: functional, cell-based; details: KOPN-8, 72 h
NALM-6 [17] = assay: Antiproliferative activity against human NALM6 cells after 72 hrs by CellTiter-Glo luminescent cell viability assay; format: functional, cell-based; details: NALM-6, 72 h
NALM-6 [18] = assay: Cell cycle arrest in human NALM6 cells assessed as accumulation at G0/G1 phase at 10 uM after 24 hrs by propidium iodide staining-based flow cytometric analysis; format: functional
How it was run: (§4)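 Phosphatidylserine exposure read by Annexin V-FITC/propidium iodide flow cytometry; DNA content by PI staining for cell-cycle distribution.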

BJ = assay: Antiproliferative activity against human BJ cells after 72 hrs by CellTiter-Glo luminescent cell viability assay; format: ADME, cell-based
NALM-6 [19] = assay: Induction of apoptosis in human NALM6 cells after 24 hrs by Annexin V-FITC/propidium iodide staining-based flow cytometric analysis; format: functional, cell-based; how it was run: as §4
NALM-6 [20] = assay: Cell cycle arrest in human NALM6 cells assessed as accumulation at G2/M phase at 10 uM after 24 hrs by propidium iodide staining-based flow cytometric analysis; format: functional; how it was run: as §4
[21] = Antiproliferative activity against mouse leukemia cells overexpressing BCR/ABL after 72 hrs by CellTiter-Glo luminescent cell viability assay; format: functional, cell-based
UoC-B1 = assay: Antiproliferative activity against human UOCB1 cells after 72 hrs by CellTiter-Glo luminescent cell viability assay; format: functional, cell-based; details: UoC-B1, 72 h
SUP-B15 = assay: Antiproliferative activity against human SUP-B15 cells after 72 hrs by CellTiter-Glo luminescent cell viability assay; format: functional, cell-based; details: SUP-B15, 72 h
Leishmania guyanensis [22] = assay: Potency index, ratio of miltefosine IC50 to compound IC50 for Leishmania guyanensis 141/93 promastigotes after 48 hrs by resazurin dye-based fluorometric analysis; format: functional
[23] = molecular target: T2, GABA-A receptor; alpha-1/beta-2/gamma-2 (Homo sapiens, UniProt P14867+P18507+P47870); assay: (§5) Modulation of recombinant wild type GABAA receptor alpha1beta2gamma2S (unknown origin) expressed in Xenopus laevis oocytes assessed as increase in GABA-evoked chloride current at -70 mV holding potential by two-microelectrode voltage clamp assay; format: cell-based
T2 sequence (P14867 whole entry): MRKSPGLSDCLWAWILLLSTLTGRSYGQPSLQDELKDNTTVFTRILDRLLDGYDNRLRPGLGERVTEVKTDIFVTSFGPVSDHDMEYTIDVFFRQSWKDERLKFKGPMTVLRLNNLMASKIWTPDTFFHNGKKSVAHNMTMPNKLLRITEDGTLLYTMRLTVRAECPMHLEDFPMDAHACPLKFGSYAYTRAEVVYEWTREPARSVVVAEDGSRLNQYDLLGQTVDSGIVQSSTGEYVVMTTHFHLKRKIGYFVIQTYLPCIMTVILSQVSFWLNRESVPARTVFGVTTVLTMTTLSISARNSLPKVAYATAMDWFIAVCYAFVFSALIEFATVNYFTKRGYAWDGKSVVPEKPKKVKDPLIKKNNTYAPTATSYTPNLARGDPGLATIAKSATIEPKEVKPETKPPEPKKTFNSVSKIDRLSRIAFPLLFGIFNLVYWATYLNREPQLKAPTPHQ
T2 sequence (P47870 whole entry): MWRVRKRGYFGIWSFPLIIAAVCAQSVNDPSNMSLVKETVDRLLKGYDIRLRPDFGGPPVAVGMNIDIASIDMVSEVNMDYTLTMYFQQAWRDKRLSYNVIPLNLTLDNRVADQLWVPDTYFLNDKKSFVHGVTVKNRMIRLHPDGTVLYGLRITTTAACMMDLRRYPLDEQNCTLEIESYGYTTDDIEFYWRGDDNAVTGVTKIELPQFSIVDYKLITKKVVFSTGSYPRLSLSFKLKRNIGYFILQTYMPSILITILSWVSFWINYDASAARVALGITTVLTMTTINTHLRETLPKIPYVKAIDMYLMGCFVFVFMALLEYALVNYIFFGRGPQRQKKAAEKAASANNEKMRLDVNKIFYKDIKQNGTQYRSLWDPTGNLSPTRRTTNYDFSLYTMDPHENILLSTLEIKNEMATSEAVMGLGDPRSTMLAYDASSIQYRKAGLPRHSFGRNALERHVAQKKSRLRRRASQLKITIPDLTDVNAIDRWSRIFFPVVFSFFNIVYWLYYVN
T2 sequence (P18507 whole entry): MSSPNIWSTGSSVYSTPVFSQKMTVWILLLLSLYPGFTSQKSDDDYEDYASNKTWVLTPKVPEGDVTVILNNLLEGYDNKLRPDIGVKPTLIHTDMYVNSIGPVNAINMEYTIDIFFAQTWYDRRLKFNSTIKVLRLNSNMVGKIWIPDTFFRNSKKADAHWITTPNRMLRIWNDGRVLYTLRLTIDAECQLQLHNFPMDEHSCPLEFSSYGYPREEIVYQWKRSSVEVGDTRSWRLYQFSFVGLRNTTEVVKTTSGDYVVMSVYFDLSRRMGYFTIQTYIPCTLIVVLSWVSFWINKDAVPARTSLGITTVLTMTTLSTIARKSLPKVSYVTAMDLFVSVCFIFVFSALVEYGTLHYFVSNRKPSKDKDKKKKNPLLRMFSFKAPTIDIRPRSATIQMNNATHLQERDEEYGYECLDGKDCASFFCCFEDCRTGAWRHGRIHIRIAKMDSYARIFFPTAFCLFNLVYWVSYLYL
How it was run: (§6)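 Two-microelectrode voltage clamp of Xenopus laevis oocytes expressing α1β2γ2S GABA_A receptors, held at -70 mV. GABA EC5 (4-5 μM), determined individually for each oocyte, applied for 20 s alone or co-applied with compound at 10 and 100 μM; potentiation of GABA-evoked current measured. Dehydroabietic acid as positive control; mean ± SEM from at least three oocytes and two oocyte batches.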

[24] = molecular target: T1, GABA-A receptor; alpha-1/beta-2/gamma-2 (Homo sapiens); assay: as §5; format: cell-based; how it was run: as §6
[25] = read-out: log(1/IC50) (converted)

Row | Compound | Activity [1] [%] | selectivity ratio [2] | Activity [3] [%] | selectivity ratio [4] | IC50 (Leishmania guyanensis [5]) [µM] | selectivity ratio [6] | IC50 (Leishmania donovani; read-out: IC50) [µM] | IC50 (Leishmania donovani; [25]) [µM] | CC50 at 48 h [9] [µM] | selectivity ratio [10] | IC50 (Leishmania infantum [11]) [µM] | IC50 (Leishmania amazonensis [12]) [µM] | also measured
1 | COC(=O)[C@]1(C)CCC[C@]2(C)c3cc(C(C)=O)c(C(C)C)cc3CC[C@@H]12 | -2.9 | 9.1 | 2.7 | 11.2 | 14.2 | 51.8 | 14.8 | 14.8 | 130 | 8.8 | 2.5 | 11.6 | GI50 (SW1573): 11 µM; GI50 (HBL-100): 15 µM; GI50 (T47D): 10 µM; GI50 (A549): 18 µM; IC50 (Leishmania infantum [7]): 37.2 µM; selectivity ratio [8]: 3.5; GI50 (WiDr): 17 µM; GI50 (HeLa): 11 µM; IC50 (Leishmania amazonensis [13]): 31.4 µM; selectivity ratio [14]: 4.1
2 | COC(=O)[C@]1(C)CCC[C@]2(C)c3cc(OC(C)=O)c(C(C)C)cc3C(=O)C[C@@H]12 | 46.7 | 13.6 | -1 | 27.4 | 1.3 | 25.4 | 4.4 | 4.38 | 17.8 | 4.1 | 0.7 | 0.65 | Activity (KOPN-8 [15]): >85%; EC50 (KOPN-8 [16]): 18.5 µM; EC50 (NALM-6 [17]): 10.7 µM; Activity (NALM-6 [18]): Active; EC50 (BJ): Non-Toxic; Activity (NALM-6 [19]): Dose-dependent effect; Activity (NALM-6 [20]): Active; EC50 [21]: 12.2 µM; EC50 (UoC-B1): > 40 µM; EC50 (SUP-B15): 21.7 µM; Ratio IC50 (Leishmania guyanensis [22]): 13
3 | CC(C)C1=CC2=CC[C@H]3[C@](C)(C(=O)O)CCC[C@]3(C)C2CC1 (some centres undefined) | 841 | – | 187 | – | – | – | – | – | – | – | – | – | EC50 [23]: 8.7 µM; Emax [24]: 398%
